# DENV2 CPE rescue: protects cells from dengue virus 2 cytopathic effect; 350,000 compounds, 1.7% hits; CPE inhibition, % at 9.99 µM; DENV2-infected cells, cytopathic effect rescue, plate reader; in the data active = CPE inhibition above about 20%, passing the limit was not always enough; inconclusive = no clear call, values can overlap the other calls; tested in BHK-21 cells
# XiGFP reactiv: activators of X-chromosome reactivation in mouse fibroblasts; XiGFP mouse fibroblasts, % GFP-positive cells imaging, 3 d; cells co-treated with 5-aza-dC sensitizer; scaled so ellipticine positive control = 100%; activation, % at 7.58 µM; 360,000 compounds, 0.055% hits; AID 743238;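 active = mean normalized replicate activation at least 10% and every replicate at or above 10%; inconclusive = only one of the two criteria met; inactive = mean below 10% and not all replicates reach 10%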
#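 Material: SV40-immortalized XiGFP fibroblast cells, line 68-5-11 | Buffer or medium: DMEM containing 5-aza-dC | Dosing: One concentration, pinned | Times: 3 d treatment, 15 min room-temperature fixation | Controls: Ellipticine 6 µM positive control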
# FGF22 binding: binders of recombinant human FGF22 by thermal shift. SYPRO orange fluorescence; percent of sucrose octasulfate shift, DMSO zero. 340,000 compounds, 1.5% hits. activity (Tm shift, normalised), % at 9.99 µM. Q9HCT0. AID 651658;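 active = mean Tm shift, scaled 0 neutral to 100 positive control, at about 1.3% or above, every replicate too, limit read from the data; inconclusive = no clear call, values can overlap the other calls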
# Target sequence (Q9HCT0 whole entry, looked up): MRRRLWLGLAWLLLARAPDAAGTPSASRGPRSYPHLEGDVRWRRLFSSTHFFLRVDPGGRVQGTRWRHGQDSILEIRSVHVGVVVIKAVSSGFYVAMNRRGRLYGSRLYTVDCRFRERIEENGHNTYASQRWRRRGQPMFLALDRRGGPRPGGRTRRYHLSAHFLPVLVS
# PglD inh: blocks C. jejuni PglD acetyltransferase activity. purified PglD enzyme, DTNB colorimetric CoA detection. 360,000 compounds, 0.098% hits. inhibition, % at 12.5 µM; in the data active = inhibition above about 16%, passing the limit was not always enough; inconclusive = no clear call, values can overlap the other calls
# E-sel inducer: induces E-selectin expression in human endothelial cells; P16581; HUVEC E-selectin immunofluorescence imaging; normalized: neutral wells 0, TNF-alpha wells 100; activation, % at 7.58 µM; 260,000 compounds, 0.37% hits;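 active = mean E-selectin-positive cell signal at least 10% of the positive control, reached in at least 60% of replicates, without over 20% cell loss; inconclusive = no rule given, readout overlaps actives, possibly toxicity-flagged; inactive = the rest, including those meeting only one limit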
#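 Read-out basis: % PE-positive cells; Test system: HUVEC primary endothelial cells; Technique: immunofluorescence imaging; Dosing: single-point compound dose.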
# C2C12 statin: suppression of simvastatin myotoxicity; C2C12 myotubes + simvastatin, ATP luminescence, 48 h; scaled: DMSO 0, geranylgeraniol control 100; rescue of ATP level, % at 7.49 µM; 330,000 compounds, 0.78% hits; AID 602340;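 active = mean ATP rescue above about 67%, or every replicate alone reaching that limit, limit read from the data, passing the limit was not always enough; inconclusive = no clear call, values can overlap the other calls; inactive = mean under the limit and some replicate under it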;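 also: myotubes were challenged with 10 µM simvastatin during compound exposure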
# A number is an active result; . = inactive; ? = inconclusive; / = no result shown; ! = not confirmed by another sample. The list is not random: actives were taken first. Their share in the collection is about 3.3%.
SMILES,DENV2 CPE rescue,XiGFP reactiv,FGF22 binding,PglD inh,E-sel inducer,C2C12 statin
O=C(C[C@H]1C/C=C\CC[C@H](Cc2ccc(F)cc2)C(=O)O[C@H](c2ccccc2)CNC1=O)N[C@H](CO)Cc1ccccc1,.,.,.,.,.,.
C[C@H](CO)N1C[C@H](C)[C@H](CN(C)Cc2cncnc2)Oc2ncc(C#CC(C)(C)O)cc2C1=O,.,.,.,.,.,.
CN(C)Cc1ccccc1CNC(=O)c1ccc(Cl)c(S(=O)(=O)NC2CC2)c1,.,.,43.3,.,.,.
CCOc1ccc(Nc2nc(N)nc(CN3CCN(c4ccccc4F)CC3)n2)cc1,/,.,44,/,/,/
Nc1nc2c(s1)COc1ccccc1-2,.,.,42.9,.,/,.
CCc1ccccc1NC(=S)NC1CC2CCC(C1)N2Cc1ccc(F)cc1 (stereo not given),/,.,1.5,/,/,/
O=C(COc1ccccc1)Nc1ccc(S(=O)(=O)N2CCCC2)cc1,.,.,.,.,.,115.9
CCOC(=O)c1cc(=O)nc(N)s1,.,.,43,.,.,.
CC(=O)Nc1cccc(C(=O)/C=C/c2ccc(/C=C/C(=O)c3cccc(NC(C)=O)c3)cc2)c1,.,.,43,/,/,/
CCOc1ccc(-c2nnc3ccc(SCC(=O)Nc4nc5ccccc5s4)nn23)cc1,.,.,6.6,/,.,/
COc1ccc2c3c(n(C)c2c1)[C@H](CO)N(C(=O)c1ccncc1)CC31CCN(C(C)=O)CC1,.,.,.,/,.,/
COc1cccc(-c2cnc3c(c2)C(=O)N([C@@H](C)CO)C[C@H](C)[C@@H](CN(C)C(C)=O)O3)c1,.,.,.,.,.,.
CCC(=O)N1CC[C@@H]2[C@H](CO)Nc3ccc(-c4cccc(C#N)c4)cc3[C@@H]21,137,.,.,.,.,.
CCC(=O)N1C[C@H](C)[C@H](OC)CN(C)C(=O)c2ccc(NC(=O)c3ccc(F)cc3)cc2OC[C@H]1C,.,.,.,.,.,.
COc1ccc(CN(C)C[C@@H]2OCCCC[C@@H](C)Oc3ccc(NC(=O)Nc4ccccc4)cc3C(=O)N([C@@H](C)CO)C[C@H]2C)cc1,?,.,.,.,.,/
O=S(=O)(c1cccs1)N1CCCCN2[C@H](CO)[C@H](c3ccc(Br)cc3)[C@@H]2C1,.,.,.,.,.,.
O=C(CCCN1C(=O)/C(=C\c2cccs2)SC1=S)Nc1cccnc1,30,.,.,.,/,/
O=C(CSc1ccc2ccccc2n1)NCc1ccc2c(c1)OCO2,.,.,43.0,/,.,.
COCC(=O)N(C)C[C@@H]1Oc2cc(-c3ccncc3)ccc2S(=O)(=O)N([C@@H](C)CO)C[C@@H]1C,.,.,.,.,.,.
COc1ccc(N2CCN(C(c3cccs3)C(C)NC(=O)c3ccc4c(c3)OCO4)CC2)cc1 (stereo not given),.,.,43.3,/,/,/
C[C@@H]1CN([C@@H](C)CO)C(=O)c2cc(C#CC3(O)CCCC3)cnc2O[C@@H]1CN(C)C(=O)C1CCC1,/,.,.,.,.,.
CN(C)S(=O)(=O)c1ccc(C(=O)NCCN2C(=O)S/C(=C\c3cccnc3)C2=O)cc1,.,.,43,/,/,/
COCC(=O)N1CCC2(CC1)CN(C(=O)CN1CCOCC1)[C@@H](CO)c1c2c2ccc(OC)cc2n1C,.,.,.,/,.,/
COCCNc1nc(Cl)c(C#N)s1,.,.,.,/,.,/
COc1ccccc1NC(=S)N1CCCC1,/,.,/,/,/,/
SMILES,DENV2 CPE rescue,XiGFP reactiv,FGF22 binding,PglD inh,E-sel inducer,C2C12 statin
O=C(COc1cccc(Oc2ccccc2)c1)Nc1ncccn1,/,/,/,/,/,106.8
CCCC(=O)Nc1ccc2c(c1)OC[C@@H](C)N(Cc1cncnc1)C[C@@H](C)[C@@H](OC)CN(C)C2=O,.,.,.,.,.,.
COC(CN(C(=O)CCl)C(C(=O)NC1CCCCC1)c1ccc(Cl)cc1)OC (stereo not given),.,.,.,.,/,71.0
O=C(CN1CCN(S(=O)(=O)c2ccc(Br)cc2)CC1)Nc1ccc2c(c1)OCCO2,/,/,/,.,/,144.0
O=C(Nc1ccc(Cl)cc1C(=O)Nc1ccncc1)c1ccco1,/,/,/,.,/,91.5
COc1ccc2c3c([nH]c2c1)[C@@H](CO)N(C(=O)c1ccccn1)CC31CCN(C(=O)C2CCCC2)CC1,23,.,.,/,.,/
COCC(=O)N1CC2(CN(C(C)=O)C2)c2c([nH]c3cc(OC)ccc23)[C@@H]1CO,20,.,.,/,.,/
C[C@H](CO)N1C[C@H](C)[C@@H](CN(C)Cc2ccc(-c3ccccc3)cc2)Oc2ccc(NS(=O)(=O)c3cn(C)cn3)cc2CC1=O,/,.,/,/,/,/
COC1OC(COC(=O)c2ccccc2)C(OC(=O)c2ccccc2)C1OC(=O)c1ccccc1 (stereo not given),.,.,.,.,.,.
COc1ccc2c3c([nH]c2c1)[C@@H](CO)N(S(C)(=O)=O)CC31CCN(CC2CC2)CC1,.,.,.,/,.,/
C[C@@H]1CN([C@@H](C)CO)C(=O)c2cc(NC(=O)Nc3ccc(C(F)(F)F)cc3)ccc2O[C@@H](C)CCCCO[C@@H]1CN(C)C(=O)NC1CCCCC1,60,.,.,.,.,/
Cc1ccc(S(=O)(=O)N(C)c2ccc(OCC(=O)Nc3ccc(S(C)(=O)=O)cc3)cc2)cc1,.,.,.,.,.,.
CC(C(=O)Nc1ccc(C#N)cc1)N(C)Cc1cccs1 (stereo not given),.,.,.,.,.,.
C[C@@H]1CN([C@@H](C)CO)C(=O)Cc2cc(NC(=O)Nc3ccc4c(c3)OCO4)ccc2O[C@H]1CN(C)C(=O)Nc1ccccc1,.,.,.,.,.,.
Cc1cc(C)cc(N(CC(=O)NCc2ccco2)S(=O)(=O)c2c(C)noc2C)c1,41,.,.,.,/,.
CCOC(=O)N1CCN(C(=O)c2cc(-n3cnnc3)ccc2Cl)CC1,/,/,/,/,/,94.9
OC[C@H]1[C@@H](c2ccc(-c3ccc(F)cc3)cc2)[C@@H]2CN(Cc3ccccn3)CCCCN12,29,.,.,.,.,/
C[C@@H]1CN([C@@H](C)CO)C(=O)c2cc(C#Cc3ccccn3)cnc2O[C@H]1CN(C)C(=O)c1ccccn1,.,.,.,.,.,.
O=C(NC(O)C(=O)c1ccccc1)c1ccc(F)cc1 (stereo not given),.,.,.,.,41,.
COc1ccc2c3c(n(C)c2c1)[C@H](CO)N(Cc1ccccc1F)CC31CCN(C(C)=O)CC1,93,.,/,/,.,/
CC(C)NC(=O)N(C)C[C@H]1Oc2ccc(NC(=O)CCN3CCOCC3)cc2CC(=O)N([C@@H](C)CO)C[C@H]1C,.,.,.,.,.,.

# Source: PubChem
